Measurements taken from ChEMBL document CHEMBL5523695, “Discovery of small molecule benzothiazole and indole derivatives tackling tau 2N4R and α-synuclein fibrils” (Bioorg Med Chem, 2024).
Calls of active or inactive are those of the source. The calls are words filed in the database; no cut-off is given here.

Columns and labels:
[1] = target: Alpha-synuclein (Homo sapiens) (UniProt P37840); experiment: Inhibition of alpha-syn (unknown origin) aggregation assessed as reduction in fluorescence by Thioflavin-T based fluorescence analysis relative to control; conditions: concentration not given here
Method in brief: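 Recombinant α-syn monomer (2 μM final, diluted from a 280 μM stock in 20 mM Tris-HCl pH 7.4) in 10 mM PBS pH 7.4 with 0.5 mM SDS and 300 mM NaCl, one glass bead per well. Compound 100 μM final, ThT 20 μM, 0.25% DMSO. Ex/em 440/485 nm, read every 20 min at 37 °C with shaking, 40–70 h. Triplicates. Plateau fluorescence as % of control, background-corrected.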

[2] = target: Alpha-synuclein (Homo sapiens) (UniProt P37840); experiment: Inhibition of recombinant alpha-Synuclein (unknown origin) aggregation assessed as reduction in fluorescence intensity by measuring residual activity at 100 uM measured every 20 mins for 40 to 70 hrs by Thioflavin T based fluorescence analysis relative to control; conditions: time 40-70 hrs
Method in brief: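 Recombinant α-syn (2 μM final) in 10 mM PBS pH 7.4 with 0.5 mM SDS and 300 mM NaCl. Compound at 100 μM final, ThT 20 μM, one borosilicate bead per well. Read at 37 °C every 20 min after 10 s shaking, ex 440/em 485 nm, for 40–70 h. Background was ThT plus 0.25 % DMSO without protein. Plateau fluorescence expressed as % of control, triplicates, mean ± SEM.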

[3] = target: T1, Microtubule-associated protein tau (Homo sapiens, UniProt P10636); experiment: Inhibition of tau 2N4R (unknown origin) aggregation expressed in Escherichia coli Rosetta BL21 cells assessed as reduction in oligomer formation at 50 to 200 uM incubated for 10 mins in presence of 53W light exposure for 60 sec by PICUP assay; conditions: dose 50-200 µM
Method in brief: (§1)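 Tau 2N4R or 0N4R, expressed in-house from a pET30a construct in E. coli Rosetta BL21 and purified by heat step plus SP cation exchange, used at 10 μM in 10 mM phosphate buffer. Compound at 50, 100 and 200 μM. Ru(bpy)3 at 300 μM and APS at 6 mM, 60 s light exposure. Samples boiled at 95 °C for 10 min in reducing Laemmli buffer, then 16 % SDS-PAGE with Coomassie.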

[4] = target: T1, Microtubule-associated protein tau; experiment: Inhibition of human tau 0N4R aggregation expressed in Escherichia coli Rosetta BL21 cells assessed as reduction in oligomer formation at 50 to 200 uM incubated for 10 mins in presence of 53W light exposure for 60 sec by PICUP assay; conditions: dose 50-200 µM; method in brief: as §1
[5] = target: Alpha-synuclein (Homo sapiens) (UniProt P37840); experiment: Inhibition of recombinant alpha-Synuclein (unknown origin) aggregation assessed as reduction in protein fibril formation at 100 uM measured after 68 hrs by TEM analysis
Method in brief: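 α-Syn (2 μM) samples taken from the ThT kinetic runs after about 68 h at 37 °C, compound at 100 μM, vehicle 0.25 % DMSO. Applied to Formvar-carbon copper grids for 1 min, washed, and stained with 1 % uranyl acetate for 1 min. Imaged by TEM at 40k magnification, 100 kV.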

[6] = target: T1, Microtubule-associated protein tau; experiment: Inhibition of unfolded tau 2N4R (unknown origin) aggregation expressed in Escherichia coli Rosetta BL21 cells assessed as reduction in protein fibril formation at 100 uM measured after 72 hrs by TEM analysis
Method in brief: (§2)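 Recombinant tau 2N4R (6 μM) incubated with compound at 100 μM, or 0.25 % DMSO, in 10 mM PBS pH 7.4 for 72 h at 37 °C. Placed on Formvar-carbon copper grids for 1 min, rinsed, and negatively stained with 1 % uranyl acetate. TEM at 40k magnification, 100 kV.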

[7] = target: T1, Microtubule-associated protein tau; experiment: Inhibition of unfolded tau 2N4R (unknown origin) aggregation expressed in Escherichia coli Rosetta BL21 cells assessed as reduction in formation of large dense accumulation of tau fibrils at 100 uM measured after 72 hrs by TEM analysis; method in brief: as §2
[8] = target: T1, Microtubule-associated protein tau; experiment: Inhibition of unfolded tau 2N4R (unknown origin) aggregation expressed in Escherichia coli Rosetta BL21 cells assessed as reduction in short and fine needle like fibrils at 100 uM measured after 72 hrs by TEM analysis; method in brief: as §2
[9] = target: T1, Microtubule-associated protein tau; experiment: Inhibition of unfolded tau 2N4R (unknown origin) aggregation expressed in Escherichia coli Rosetta BL21 cells assessed as appearance of rounded structures at 100 uM measured after 72 hrs by TEM analysis; method in brief: as §2
[10] = target: Alpha-synuclein (Homo sapiens) (UniProt P37840); experiment: (§3) Inhibition of alpha-syn inclusion formation in human M17D cells expressing doxycyclin-inducible alpha-syn-S3K::YFP inclusion-prone fusion protein assessed as reduction in inclusions treated with compound starting from 24 hrs post plating followed by doxycyclin addition at 48 hrs and measured 96 hrs post plating by Incucyte-based analysis; format: cell-based; conditions: time 72.0 hrs
Method in brief: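 M17D-TR/αS-3K::YFP cells seeded at 30,000 per well and dosed 24 h post-plating at 1.25–40 μM (vehicle 0.1 % DMSO). Transgene induced at 48 h with dox at 1 μg/mL final. At 96 h, Incucyte analysis of punctate YFP inclusions, expressed as fold change vs DMSO. Two independent experiments, 6–12 wells total, mean ± SD, Dunnett's post-hoc test.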

[11] = as §3, with “Cytotoxicity against” for “Inhibition of alpha-syn inclusion formation in”, “cell confluency at 5 to 40 uM” for “inclusions”; format: toxicity; conditions: 72 h, dose 5-40 µM
Method in brief: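 Dox-inducible M17D-TR/αS-3K::YFP neuroblastoma cells seeded at 30,000 per well. Compound added 24 h after plating at 1.25–40 μM, with 0.1 % DMSO as vehicle. Dox at 1 μg/mL final was added at 48 h. At 96 h, Incucyte imaging gave confluence fold change vs vehicle. N = 2 independent experiments, 6–12 wells total. Mean ± SD, one-way ANOVA with Dunnett's test.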

[12] = target: T1, Microtubule-associated protein tau; experiment: Inhibition of arachidonic acid-induced full-length four-repeat tau 2N4R (unknown origin) aggregation measured upto 19 hrs by TEM analysis

T1 sequence (P10636 whole entry): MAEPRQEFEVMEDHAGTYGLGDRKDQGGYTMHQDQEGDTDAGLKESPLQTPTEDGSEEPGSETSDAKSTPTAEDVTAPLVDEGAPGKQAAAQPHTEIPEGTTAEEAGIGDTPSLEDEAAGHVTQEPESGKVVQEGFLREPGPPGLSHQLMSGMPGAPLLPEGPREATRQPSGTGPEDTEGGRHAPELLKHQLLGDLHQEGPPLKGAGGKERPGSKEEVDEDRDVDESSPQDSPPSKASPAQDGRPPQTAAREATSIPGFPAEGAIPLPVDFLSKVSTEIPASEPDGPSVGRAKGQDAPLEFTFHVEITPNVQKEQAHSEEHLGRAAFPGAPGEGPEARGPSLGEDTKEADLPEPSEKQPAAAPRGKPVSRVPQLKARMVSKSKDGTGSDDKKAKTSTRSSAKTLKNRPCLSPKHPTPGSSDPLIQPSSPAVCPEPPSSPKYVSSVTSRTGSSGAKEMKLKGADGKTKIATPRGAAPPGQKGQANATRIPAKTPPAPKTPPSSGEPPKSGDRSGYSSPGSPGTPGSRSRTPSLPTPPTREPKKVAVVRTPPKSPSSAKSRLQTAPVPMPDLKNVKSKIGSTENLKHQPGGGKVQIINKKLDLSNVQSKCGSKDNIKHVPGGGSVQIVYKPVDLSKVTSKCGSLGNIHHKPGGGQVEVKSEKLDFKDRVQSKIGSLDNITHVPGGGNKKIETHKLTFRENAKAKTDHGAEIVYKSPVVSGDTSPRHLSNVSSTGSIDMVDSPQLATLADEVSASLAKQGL

O=C(O[C@@H]1Cc2c(O)cc(O)cc2O[C@@H]1c1cc(O)c(O)c(O)c1)c1cc(O)c(O)c(O)c1
inhibition [1]: 90%

O=C(Nc1ccc([N+](=O)[O-])cc1)Nc1ccc2cc[nH]c2c1
Activity [2]: 3.6%
inhibition [3]: inactive
inhibition [4]: inactive
inhibition [5]: Active
inhibition [6]: Active
inhibition [7]: Active
inhibition [8]: Active
inhibition [9]: Active
inhibition [10]: Dose-Dependent Effect
Activity [11]: Toxic

CCC(/C=C1\Sc2ccc(OC)cc2N1CCO)=C\c1sc2ccc(OC)cc2[n+]1CCO
IC50 [12]: 0.3 µM
